High-throughput results: PubChem, several laboratories
ABHD5 PLIN5 PPI: ABHD5-PLIN5 interaction inhibitors, primary screen, cell lysate, split luciferase complementation, luminescence; Split G. princeps luciferase complementation, 4 h; 360,000 compounds, 0.78% hits; inhibition, % at 4 µM; Perilipin-5 (Homo sapiens) + 1-acylglycerol-3-phosphate O-acyltransferase ABHD5 (Homo …; AID 602281, 2012;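 active = inhibition above the mean inhibition across every tested compound plus 3 SD, cut at about 22% in these data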;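 note: 0% = DMSO only wells and the 100% control is not disclosed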
Target sequence (Q00G26 whole entry, looked up): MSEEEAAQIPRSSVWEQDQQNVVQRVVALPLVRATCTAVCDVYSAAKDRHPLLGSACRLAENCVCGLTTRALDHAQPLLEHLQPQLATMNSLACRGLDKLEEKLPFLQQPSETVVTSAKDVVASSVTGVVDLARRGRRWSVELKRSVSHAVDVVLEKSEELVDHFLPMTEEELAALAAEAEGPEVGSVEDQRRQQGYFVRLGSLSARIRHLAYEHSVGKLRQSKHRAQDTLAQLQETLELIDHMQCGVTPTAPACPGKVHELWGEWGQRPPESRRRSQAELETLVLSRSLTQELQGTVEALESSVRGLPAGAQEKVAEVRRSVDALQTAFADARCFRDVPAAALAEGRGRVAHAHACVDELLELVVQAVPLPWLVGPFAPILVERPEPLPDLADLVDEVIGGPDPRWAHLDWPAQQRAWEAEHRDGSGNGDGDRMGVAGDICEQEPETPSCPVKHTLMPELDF
Target sequence (Q8WTS1 whole entry, looked up): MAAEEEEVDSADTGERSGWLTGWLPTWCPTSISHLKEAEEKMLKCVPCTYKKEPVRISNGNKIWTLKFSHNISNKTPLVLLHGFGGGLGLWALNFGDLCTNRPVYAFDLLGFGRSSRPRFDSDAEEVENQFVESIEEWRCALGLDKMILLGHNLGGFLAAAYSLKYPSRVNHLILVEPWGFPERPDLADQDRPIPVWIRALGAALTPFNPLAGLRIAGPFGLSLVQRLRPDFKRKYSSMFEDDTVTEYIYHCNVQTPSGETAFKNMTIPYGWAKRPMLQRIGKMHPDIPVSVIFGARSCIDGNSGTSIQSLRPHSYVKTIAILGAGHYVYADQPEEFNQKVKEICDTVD
CHOP UPR activ: activators of apoptotic CHOP UPR arm, primary screen, cell-based, CHO-CHOP luciferase reporter, luminescence, uHTS | 330,000 compounds, 0.34% hits | activation, % at 10 µM | UPR activation; percent of tunicamycin response over DMSO baseline | AID 449763, 2010;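 active = at 10 µM dose, activation of 40% or more, normalized to positive control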;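 note: 100% = tunicamycin at 10 µg/mL and 0% = DMSO alone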
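assay system = CHO CHOP reporter cells | amount = 500 CHO-CHOP cells per well | buffer or medium = F12 with 10% FBS | incubation = 16-18 h cell attachment, then 6 h compound exposure, 37 °C | detection = luminescence read with Steady-Glo | read-out = percent activation relative to tunicamycin control | controls = tunicamycin high control, DMSO low control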
Exocytosis inh: LAMP-1 surface exposure blockers, TALL-104 cells – cell-based, flow cytometry, MLPCN library, primary screen; TALL-104 LAMP-1 surface exposure; cells stimulated with thapsigargin and PMA; inhibition, % at 10 µM; 360,000 compounds, 0.66% hits; AID 651702, 2012;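 active = inhibition above about 55%, limit read from the data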
UPR XBP1 act: activators of adaptive XBP1 UPR arm, primary screen, cell-based, CHO-XBP1 luciferase reporter, luminescence, uHTS | IRE1-XBP1 UPR activation; percent of tunicamycin response, DMSO as zero | AID 463104, 2010 | 330,000 compounds, 0.33% hits | activation, % at 20 µM;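 active = versus positive control, 20 µM dose yields 30% or more activation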;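 note: 100% = tunicamycin at 10 µg/mL and 0% = DMSO only wells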
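Material: IRE1-XBP1 luciferase reporter CHO line / Quantity: one thousand reporter cells per well / Buffer or medium: F12 with 10% serum / Compound: 20 µM single concentration, DMSO 1% / Times: 6 h treatment, 37 °C / Detection: Steady-Glo luciferase glow luminescence, 10 min after reagent addition / Benchmarks: tunicamycin high, DMSO low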
Mdm2-MdmX inh: inhibitors of human Mdm2-MdmX association, primary screen, cell-based, luminescence, split luciferase, SaOS-2, uHTS; inhibition, % at 8 µM; SaOS-2 split-luciferase Mdm2/MdmX complementation; Protein Mdm4 (Homo sapiens) + E3 ubiquitin-protein ligase Mdm2 (Homo sapiens), …; 330,000 compounds, 3% hits;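 active = inhibition of at least 50% at 8 µM in the primary screen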
Mdm2 MdmX conf: Mdm2-MdmX complex disruptors, retested hits, confirmation, luminescence, single concentration. shares compounds with Mdm2-MdmX inh. Mdm2-MdmX binding, luminescent assay. inhibition, % at 8 µM. 10,000 compounds, 55% hits. AID 489028, 2010; in the data active = inhibition above about 40%
FLuc counter: full-length luciferase signal inhibition, confirmation, counter-screen for Mdm2/MdmX interaction inhibitor project, cell-based, single concentration, SaOS-2; shares compounds with Mdm2-MdmX inh; SaOS-2 full-length luciferase counterscreen, luminescence; inhibition, % at 8 µM; 6,200 compounds, 77% hits; AID 504607, 2011;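 active = mean inhibition at 8 µM reaching about 37%, which flags the compound as non-specific, limit read from the data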;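 note: p53-null SaOS-2 cells with luciferase driven by a doxycycline-inducible promoter; compound on cells about two nights before reading with doxycycline added after day one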
* marks the source's active call; other numbers are inactive results; x = not tested or not shown. Only some compounds are listed: those with a hit (about 4% of all), similar ones and a draw of the others.

SMILES | ABHD5 PLIN5 PPI | CHOP UPR activ | Exocytosis inh | UPR XBP1 act | Mdm2-MdmX inh | Mdm2 MdmX conf | others
Cc1ccc(C2(C)NC(=O)N(CC(=O)Nc3nc(-c4ccccn4)cs3)C2=O)cc1 (stereo not given) | -8.1 | 0.9 | 5.0 | -4.0 | 59.1* | 49.4* | FLuc counter=63.9*
CCc1ccc(/C=C/c2c([N+](=O)[O-])c(=O)n(C)c(=O)n2C)cc1 | 16.1 | -1.3 | -3.8 | 2.4 | 64.0* | 43.5* | FLuc counter=39.8*
CCn1c(=O)cc(SCC(=O)N2CCN(c3ccccc3OC)CC2)c2ccccc21 | 3.7 | -0.7 | 4.5 | 1.5 | 62.2* | 37.4
CCOc1cc(CNCCCN2CCOCC2)ccc1OCC(=O)Nc1cccc2ccccc12 | 16.4 | -0.1 | 27.9 | 1.3 | 77.9* | 54.4* | FLuc counter=54.0*
COC(=O)c1cc(=O)n(Cc2ccc3c(c2)OCO3)c(=Nc2ccc(F)cc2)s1 | 2.5 | 14.8 | 11.2 | -2.3 | 56.7* | 31.2
O=C(COC(=O)c1ccc([N+](=O)[O-])o1)Nc1cccc(S(=O)(=O)N2CCCCC2)c1 | -2.6 | 0.2 | 8.2 | -2.4 | 21.5 | x
CN1CCN(c2ccc([N+](=O)[O-])cc2C(=O)c2ccc(Br)cc2)CC1 | 1.4 | -2.6 | 6.1 | 2.3 | 54.2* | 59.5* | FLuc counter=60.0*
CCN1/C(=C/c2cccc[n+]2C)Sc2ccc(OC)cc21 | 14.7 | 0.2 | 5.3 | -1.1 | 74.1* | 48.1* | FLuc counter=78.0*
CC1=C([N+](=O)[O-])C(c2ccccc2)C2=C(N1)c1ccccc1C2=O (stereo not given) | -20.8 | -1.4 | 8.8 | 11.6 | 56.5* | 63.0* | FLuc counter=79.1*
O=C(Nc1ccccc1)c1ccc(Nc2c([N+](=O)[O-])cc([N+](=O)[O-])c3ccccc23)cc1 | 6.5 | -1.2 | -0.1 | -0.4 | 47.3 | x
S=C(Nc1ccc(Cl)cc1)NC1CC2CCCC(C1)N2C1CC1 (stereo not given) | 0.9 | 1.0 | 25.6 | -0.9 | -0.4 | x
COc1ccc(N2C(=O)C3C4C=CC(C5CC45)C3C2=O)c([N+](=O)[O-])c1 (stereo not given) | -1.2 | -2.7 | -2.9 | -0.8 | 21.7 | x
CN(C)C(=O)c1ccc(N=Nc2c(O)c3ccccc3[nH]c2=O)cc1 | 0.6 | x | 6.5 | x | x | x
Cc1cc(F)ccc1-c1cc(C(=O)NCc2ccc(C(F)(F)F)cc2)[nH]n1 | -5.8 | x | -5.6 | x | x | x
COc1cc(OC)cc(-c2c(C#Cc3ccsc3)c3cc(-c4ccc(CN5CCOCC5)cc4)ccc3n2C)c1 | 1.9 | -0.7 | -1.2 | -4.5 | 7.1 | x
O=C(CN1C(=O)c2ccccc2S1(=O)=O)c1ccc2c(c1)OCCCO2 | -7.4 | -10.5 | 5.1 | -11.0 | 94.9* | 81.0* | FLuc counter=56.2*
Cc1ccc(CNC(=O)Cc2ccc(-c3ccccc3)cc2)cc1 | 1.9 | -0.9 | 7.3 | 1.8 | 57.6* | 60.8* | FLuc counter=73.2*
COCCN1Cc2cccc(C(=O)Nc3cc(C)cc(C)c3)c2C1=O | 3.2 | 0.3 | -2.1 | -1.8 | -20.2 | x
CCn1c2ccccc2c2cc(NC(=O)COc3ccccc3OC)ccc21 | -7.4 | 0.8 | 2.3 | 0.6 | 38.1 | x
O=C1C=C(c2ccc3c(c2)OCO3)C[C@@H](c2ccc3c(c2)OCO3)C1 | -7.9 | 2.2 | 5.0 | 3.1 | 4.8 | x
CC(=O)Nc1ccc(Oc2sc(C(=O)c3ccccc3)c(N)c2C#N)cc1 | 12.3 | 5.2 | 8.1 | -5.3 | 61.5* | 29.1 | FLuc counter=78.1*
O=C1N/C(=C/c2ccc(Br)s2)C(=O)N1c1ccccc1 | 1.5 | 1.4 | 1.2 | 3.0 | 50.9* | 25.9
Cc1ccc(O)c(Nc2ncnc3ccc([N+](=O)[O-])cc23)c1 | -3.4 | 1.1 | -0.7 | -4.0 | 42.5 | x
COc1ccc(S(=O)(=O)N2CCCCC2)cc1NC(=O)c1[nH]c(C)c(C(C)=O)c1C | 10.3 | 0.8 | -0.7 | 3.3 | 81.9* | 59.4* | FLuc counter=43.0*
COC(=O)c1c(-c2ccc(C)cc2)csc1NC(=O)c1c(-c2ccccc2)noc1C | x | 0.5 | x | -5.7 | 79.0* | 80.1* | FLuc counter=38.9*
